Assay results from PMC8925131 (Experimental cell research, 2021).

Key:
[1] = target: T1, Plekha7 (D175K) PH domain (Homo sapiens, UniProt Q6IQ23, D175K); assay: Isothermal titration calorimetry; assay type: binding; conditions: ITC, diC8-PI, D175K mutant versus wild-type PH domain
T1 sequence (Q6IQ23 164-298 D175K): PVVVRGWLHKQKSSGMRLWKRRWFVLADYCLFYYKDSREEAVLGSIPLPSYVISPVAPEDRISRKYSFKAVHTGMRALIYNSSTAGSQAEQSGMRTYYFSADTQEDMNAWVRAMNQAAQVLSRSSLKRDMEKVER
Procedure, shortened: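 Human Plekha7 PH domain (residues 164–298, D175K mutant alongside wild type) was GST-vector expressed in E. coli BL21. ITC was run at 23 °C: 50 µM PH domain titrated with 0.5–1.0 mM diC8-phosphoinositides (PI(3,4)P2, PI(3,5)P2, PI(4,5)P2, PI(3,4,5)P3) in 30 mM NaCl, 15 mM Tris pH 7.6, 0.2 mM TCEP. Integrated heats were fit to a single-site model for Kd, reported as mean with SD.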

[2] = target: Plekha7-GFP (Pleckstrin homology domain containing, family A member 7, GFP fusion) (human) (UniProt Q6IQ23); assay: FRET or BRET
mutant KRas CRC cells = assay: Growth of mutant KRas CRC cells; assay type: cell-based; conditions: mutant KRas CRC cells (Figure S12C)
wild type KRas CRC cells = assay: Growth of wild type KRas CRC cells; assay type: cell-based; conditions: wild type KRas CRC cells (Figure S12C)
mutant BRaf CRC cells = assay: Growth of mutant BRaf CRC cells; assay type: cell-based; conditions: mutant BRaf CRC cells (Figure S12C)

Plekha7-GFP (Pleckstrin homology domain containing, family A member 7, GFP fusion) (human), sequence (Q6IQ23 whole entry, the tested form may be a part): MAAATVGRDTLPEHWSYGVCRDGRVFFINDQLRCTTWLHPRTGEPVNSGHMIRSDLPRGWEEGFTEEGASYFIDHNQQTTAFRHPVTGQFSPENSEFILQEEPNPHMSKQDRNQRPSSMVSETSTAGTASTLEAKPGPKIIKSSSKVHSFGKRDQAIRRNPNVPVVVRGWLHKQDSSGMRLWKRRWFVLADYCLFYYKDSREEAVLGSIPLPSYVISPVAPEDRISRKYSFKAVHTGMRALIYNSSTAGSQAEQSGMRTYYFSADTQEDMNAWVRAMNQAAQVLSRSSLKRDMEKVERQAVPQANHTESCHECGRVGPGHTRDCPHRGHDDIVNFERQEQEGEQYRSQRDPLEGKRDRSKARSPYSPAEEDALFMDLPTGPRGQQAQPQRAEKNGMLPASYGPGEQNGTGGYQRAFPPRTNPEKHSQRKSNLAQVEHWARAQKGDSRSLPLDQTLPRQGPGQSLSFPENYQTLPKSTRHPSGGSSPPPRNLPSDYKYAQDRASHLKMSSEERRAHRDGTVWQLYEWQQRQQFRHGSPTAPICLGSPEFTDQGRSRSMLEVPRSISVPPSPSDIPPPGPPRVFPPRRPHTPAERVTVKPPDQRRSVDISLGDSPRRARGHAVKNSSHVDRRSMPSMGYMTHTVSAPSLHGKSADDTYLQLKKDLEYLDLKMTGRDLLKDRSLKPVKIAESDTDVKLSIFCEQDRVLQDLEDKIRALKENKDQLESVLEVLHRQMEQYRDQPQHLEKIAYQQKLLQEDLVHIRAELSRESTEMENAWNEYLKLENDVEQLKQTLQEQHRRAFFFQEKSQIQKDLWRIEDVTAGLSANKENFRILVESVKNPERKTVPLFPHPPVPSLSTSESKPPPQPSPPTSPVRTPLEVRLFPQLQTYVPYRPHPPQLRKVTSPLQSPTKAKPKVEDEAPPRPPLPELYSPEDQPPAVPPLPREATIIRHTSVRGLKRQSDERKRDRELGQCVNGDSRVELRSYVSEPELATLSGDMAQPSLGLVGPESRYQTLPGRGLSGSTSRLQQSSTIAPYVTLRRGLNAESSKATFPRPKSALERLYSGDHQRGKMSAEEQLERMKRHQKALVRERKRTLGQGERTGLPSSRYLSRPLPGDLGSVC

CCCCCCCC(=O)OC[C@H](COP(=O)(O)O[C@H]1[C@H](O)[C@@H](O)[C@H](OP(=O)(O)O)[C@@H](OP(=O)(O)O)[C@H]1O)OC(=O)CCCCCCC [PI(3,4)P2]
increase in affinity for Plekha7 (D175K) compared with the wild-type protein [1]: 10 fold

wild-type KRas-RFP (from UniProt P01116 1-189) (natural protein)
average fluorescence lifetime of Plekha7-GFP [2]: 1.9 ns

CC1(C)Oc2ccc(-c3csc(Cn4nc(CCO)c5ccccc5c4=O)n3)cc2O1 [PHT-7704, 2-((4-(2,2-dimethylbenzo[d][1,3]dioxol-5-yl)thiazol-2-yl)methyl)-4-(2-hydroxyethyl)phthalazin-1(2H)-one]
inhibition of mutant KRas CRC cell growth (mutant KRas CRC cells): selective inhibition
effect on growth of wild type KRas CRC cells (wild type KRas CRC cells): without affecting the growth
inhibition of growth of mutant BRaf CRC cells (mutant BRaf CRC cells): inhibited the growth

CCCCCCCCCCCCCCCCCCOC[C@H](COP(=O)(O)OC1C(O)[C@@H](O)C(O)C[C@H]1O)OC (stereo partly drawn) [DPIEL]
inhibition of mutant KRas CRC cell growth (mutant KRas CRC cells): selective inhibition
effect on growth of wild type KRas CRC cells (wild type KRas CRC cells): without affecting the growth

CCCCCCCC(=O)OC[C@H](COP(=O)(O)O[C@@H]1[C@H](O)[C@H](O)[C@@H](OP(=O)(O)O)[C@H](OP(=O)(O)O)[C@H]1O)OC(=O)CCCCCCC [PI(4,5)P2]
change of affinity for Plekha7 (D175K) compared with wild-type [1]: did not change

CCCCCCCC(=O)OC[C@H](COP(=O)(O)O[C@H]1[C@H](O)[C@@H](OP(=O)(O)O)[C@H](OP(=O)(O)O)[C@@H](OP(=O)(O)O)[C@H]1O)OC(=O)CCCCCCC [PI(3,4,5)P3]
increase in affinity for Plekha7 (D175K) compared with the wild-type protein [1]: 10 fold
